Consider 1 compound from ChEMBL document CHEMBL1649090, “Discovery of (7R)-14-cyclohexyl-7-{[2-(dimethylamino)ethyl](methyl) amino}-7,8-dihydro-6H-indolo[1,2-e][1,5]benzoxazocine-11-carboxylic acid (MK-3281), a potent and orally bioavailable finger-loop inhibitor of the hepatitis C virus NS5B polymerase” (J Med Chem, 2011).

In one data set the test system is Mus musculus. The data set can be described thus: Toxicity in SCID mouse assessed as change in body weight at 50 mg/kg, ip bid for 5 days. The data set is classed as organism-based. Also on record: dose 50 mg/kg, route intraperitoneal. To be noted: in vivo, 120 h. An outline of the steps:
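Non-infected SCID mice (n = 3) received 50 mg/kg by intraperitoneal injection twice daily for five consecutive days, as a tolerability run before the infected-mouse study. Body and organ weights were checked for gross changes. Plasma compound levels were measured 12 h after the last dose.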

A short description of data set [1]: Oral bioavailability in dog at 2 mg/kg, po. The settings on record: in vivo. The data set is classed as ADME, organism-based, Canis lupus familiaris. Put shortly: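 Single-dose PK of the bis-HCl salt, n = 3 per species (dog po n = 2). Intravenous doses: rat 3, dog 1, rhesus 2 mg/kg, in DMSO/PEG400/water 20%/60%/20%. Oral doses: rat 3, dog 2, rhesus 4 mg/kg, in PEG400 for rat and dog and PEG400/water 70%/30% for rhesus.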

The nature of data set [2]: Drug level in Sprague-Dawley rat liver at 3 mg/kg, po after 6 hrs. The data set is classed as ADME, organism-based. To be noted: read-out: Drug uptake. Also on record: dose 3 mg/kg, route oral. An outline of the steps:
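Sprague-Dawley rats (n = 3) received the compound as its TFA salt in DMSO/PEG400/water 20%/60%/20%, as a single iv dose of 3 mg/kg or a single oral dose of 3 mg/kg. Liver tissue and plasma concentrations were measured 6 h after the oral dose.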

Data set [3] can be described thus: Volume of distribution at steady state in rhesus monkey at 2 mg/kg, iv and 4 mg/kg, po. The data set is classed as ADME, organism-based, Macaca mulatta. To be noted: in vivo, read-out: Vdss. An outline of the steps:
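Single iv and single oral doses, given as the bis-HCl salt, in rat, dog and rhesus, n = 3 per species (dog oral n = 2). The iv vehicle was DMSO/PEG400/water 20%/60%/20%. Oral vehicle was PEG400 for rat and dog and PEG400/water 70%/30% for rhesus. Values are mean ± SD.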

The next data set relates to Hepatitis C virus. The data set can be described thus: Antiviral activity against HCV2b. The settings on record: genotype 2b. In kind it is functional, organism-based, Hepacivirus hominis.

The structures appear in SMILES notation.

The bioavailability is the share of a dose that reaches the circulation, judged against a reference dose that is usually intravenous. One may read the EC50 as the concentration at which the effect is half-maximal. On to `CN(C)CCN(C)[C@H]1COc2ccccc2-c2c(C3CCCCC3)c3ccc(C(=O)O)cc3n2C1` [MK-3281], for which the Activity result with Mus musculus is listed as “Non-toxic”. This compound displayed a bioavailability in data set [1] of 78%. Further, the concentration at 6 h in data set [2] worked out at 420 nM. In addition, the Vd in data set [3] is 2.2 L/kg. Also, the midpoint of the response in the data set with Hepatitis C virus, the EC50, lay at 1830 nM.
